pIC50: −log10 of the molar value. In brackets after ≈: the same amount, converted by molar mass.
Assays:
[1] = target: T1, Type-2 angiotensin II receptor (Homo sapiens, UniProt P50052); assay: Inhibition of AT2 receptor
T1 sequence (P50052 whole entry): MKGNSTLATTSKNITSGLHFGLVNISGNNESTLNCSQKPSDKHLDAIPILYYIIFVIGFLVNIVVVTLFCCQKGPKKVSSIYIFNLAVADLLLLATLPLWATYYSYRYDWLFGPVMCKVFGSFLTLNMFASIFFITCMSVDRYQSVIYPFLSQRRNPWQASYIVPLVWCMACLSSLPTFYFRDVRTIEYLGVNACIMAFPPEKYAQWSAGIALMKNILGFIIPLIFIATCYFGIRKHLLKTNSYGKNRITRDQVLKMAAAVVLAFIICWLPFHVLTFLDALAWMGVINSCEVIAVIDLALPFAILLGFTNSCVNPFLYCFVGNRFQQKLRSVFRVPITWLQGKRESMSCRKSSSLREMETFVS
In short: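 AT2 IC50 derived from four dose levels per compound, following a published protocol.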

Staphylococcus aureus [2] = assay: Antibacterial activity against Staphylococcus aureus MB2865 in liquid culture by turbidity method; type: functional
In short: (§1)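 MIC is the lowest concentration giving 100% inhibition of bacterial growth in liquid culture, read by turbidity.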

Staphylococcus aureus [3] = assay: Antibacterial activity against Staphylococcus aureus infected in mouse model assessed as reduction of >= 2 log 10 cfu kidney burden; type: functional
In short: (§2)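 Systemic S. aureus infection mouse model (SATOA). Compounds were given iv; […]. Kidney bacterial burden (cfu) was compared with untreated control. ED99 is the dose giving a reduction of at least 2 log10 cfu in kidney burden.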

Streptococcus pneumoniae = assay: Antibacterial activity against Streptococcus pneumoniae CL2883 in liquid culture by turbidity method; type: functional; in short: as §1
Enterococcus faecalis = assay: Antibacterial activity against Enterococcus faecalis C21560 in liquid culture by turbidity method; type: functional; in short: as §1
Staphylococcus aureus [4] = assay: Antibacterial activity against Staphylococcus aureus infected iv bid dosed mouse model assessed as reduction of colony forming unit in kidney; type: functional; in short: as §2
[5] = Solubility in water at pH 3.4; type: physicochemical
In short: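 Amorphous powders from lyophilized material, as TFA salts; aqueous solubility measured by nephelometry.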

CO/C(C)=C1/NC(=O)[C@H]([C@@H](C)O)NC(=O)c2csc(n2)-c2cc(OC)c(-c3nc(C(=O)NCCCN4CCN(C)CC4)cs3)nc2-c2csc(n2)[C@@H]2COC(=O)c3c4c5c(cccc5n3O)COC(=O)[C@@H](O[C@H]3C[C@](C)(O)[C@H](N(C)C)[C@H](C)O3)[C@@H](OC4)[C@H](NC(=O)c3csc1n3)c1nc(cs1)C(=O)N2
pIC50 [1]: 6.07
MIC (Staphylococcus aureus [2]): 0.09 µg/mL (≈ 0.0591 µM)

CO/C(C)=C1/NC(=O)[C@H]([C@@H](C)O)NC(=O)c2csc(n2)-c2cc(O)c(-c3nc(C(=O)NCCNC(=O)CN(C)C)cs3)nc2-c2csc(n2)[C@@H]2COC(=O)c3c4c5c(cccc5n3O)COC(=O)[C@@H](O[C@H]3C[C@](C)(O)[C@H](N(C)C)[C@H](C)O3)[C@@H](OC4)[C@H](NC(=O)c3csc1n3)c1nc(cs1)C(=O)N2
pIC50 [1]: 7.11
ED99 (Staphylococcus aureus [3]): 0.2 mg/kg
MIC (Staphylococcus aureus [2]): 0.019 µg/mL (≈ 0.0127 µM)
MIC (Streptococcus pneumoniae): 0.00059 µg/mL (≈ 0.000394 µM)
MIC (Enterococcus faecalis): 0.09 µg/mL (≈ 0.0601 µM)

CC(=O)NC[C@H]1CN(c2ccc(N3CCOCC3)c(F)c2)C(=O)O1 [LINEZOLID]
ED99 (Staphylococcus aureus [4]): 12 mg/kg

CO/C(C)=C1/NC(=O)[C@H]([C@@H](C)O)NC(=O)c2csc(n2)-c2cc(O)c(-c3nc(C(=O)NCCN(C)C)cs3)nc2-c2csc(n2)[C@@H]2COC(=O)c3c4c5c(cccc5n3O)COC(=O)[C@@H](O[C@H]3C[C@](C)(O)[C@H](N(C)C)[C@H](C)O3)[C@@H](OC4)[C@H](NC(=O)c3csc1n3)c1nc(cs1)C(=O)N2
pIC50 [1]: 6.72
ED99 (Staphylococcus aureus [3]): 0.17 mg/kg
MIC (Staphylococcus aureus [2]): 0.015 µg/mL (≈ 0.0104 µM)
MIC (Streptococcus pneumoniae): 0.00046 µg/mL (≈ 0.00032 µM)
MIC (Enterococcus faecalis): 0.06 µg/mL (≈ 0.0417 µM)

CO/C(C)=C1/NC(=O)[C@H]([C@@H](C)O)NC(=O)c2csc(n2)-c2cc(OC)c(-c3nc(C(=O)NCCCN4CCOCC4)cs3)nc2-c2csc(n2)[C@@H]2COC(=O)c3c4c5c(cccc5n3O)COC(=O)[C@@H](O[C@H]3C[C@](C)(O)[C@H](N(C)C)[C@H](C)O3)[C@@H](OC4)[C@H](NC(=O)c3csc1n3)c1nc(cs1)C(=O)N2.Cl
solubility [5]: 68 mg/mL
